From ChEMBL document CHEMBL5303300, “EUbOPEN Chemogenomics Library - Multiplex” (2023)
“And” between values parts separate entries of the source, which are not always exact repeats. Identical values can stand only once.

Tested on: U2OS
Experiment: Multiplex assay against U2OS
Assay type: toxicity, cell-based
Details: human, number of replicates 2
How it was run: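 At seeding, live cells were stained with Hoechst33342, BioTracker Green Microtubule Cytoskeleton Dye, MitoTracker Red and Annexin V Alexa Fluor 680. After compound addition they were imaged on a CQ1 microscope at 37°C and 5% CO2, and CellPathfinder machine-learning gating sorted them into Hoechst high-intensity objects or normal cells, with normal cells further split into healthy, pyknosed or fragmented nuclei and pyknosed cells into mitotic or apoptotic. Tubulin, mitochondrial-mass and membrane-permeability phenotypes are given as per cents of cells with healthy nuclei.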

[1] = 12 h, 1 µM, compound concentration 1 uM
[2] = 12 h, 10 µM, compound concentration 10 uM
[3] = 24 h, 1 µM, compound concentration 1 uM
[4] = 24 h, 10 µM, compound concentration 10 uM
[5] = 48 h, 1 µM, compound concentration 1 uM
[6] = 48 h, 10 µM, compound concentration 10 uM

## CN(C)[C@H]1CC[C@H](Nc2ncc3ncnc(Nc4ccc(F)c(Cl)c4)c3n2)CC1
[1]
  Population Fragmented Nuclei (%): 46% and 17%
  Population Healthy Nuclei (%): 42% and 68%
  Population Hoechst High Intensity Objects (%): 0%
  Population Membrane Permeable-Phenotype (%): 4% and 1%
  Population Mitochondria Different-Phenotype (%): 4% and 1%
  Population Mitotic Cells (%): 100% and 64%
  Population Normal (%): 100% and 99%
  Population Pyknosed Nuclei (%): 10% and 14%
  Population Tubulin-Different-Phenotype (%): 76% and 89%
[2]
  Population Apoptotic (%): 6% and 13%
  Population Fragmented Nuclei (%): 38% and 27%
  Population Healthy Nuclei (%): 36%
  Population Hoechst High Intensity Objects (%): 9% and 11%
  Population Membrane Permeable-Phenotype (%): 7% and 2%
  Population Mitochondria Different-Phenotype (%): 6% and 1%
  Population Mitotic Cells (%): 93% and 86%
  Population Normal (%): 90% and 88%
  Population Pyknosed Nuclei (%): 25% and 35%
  Population Tubulin-Different-Phenotype (%): 50% and 81%
  Total Cell Count: 197 and 472
[3]
  Population Apoptotic (%): 16% and 47%
  Population Healthy Nuclei (%): 43% and 76%
  Population Hoechst High Intensity Objects (%): 0%
  Population Membrane Permeable-Phenotype (%): 0% and 3%
  Population Mitochondria Different-Phenotype (%): 0% and 1%
  Population Mitotic Cells (%): 83% and 52%
  Population Normal (%): 100% and 99%
  Population Pyknosed Nuclei (%): 9% and 11%
  Population Tubulin-Different-Phenotype (%): 75% and 92%
[4]
  Population Apoptotic (%): 17% and 10%
  Population Fragmented Nuclei (%): 40% and 25%
  Population Healthy Nuclei (%): 33% and 40%
  Population Hoechst High Intensity Objects (%): 14% and 9%
  Population Membrane Permeable-Phenotype (%): 8% and 2%
  Population Mitochondria Different-Phenotype (%): 2% and 0%
  Population Mitotic Cells (%): 82% and 89%
  Population Normal (%): 85% and 90%
  Population Pyknosed Nuclei (%): 26% and 33%
  Population Tubulin-Different-Phenotype (%): 61% and 82%
[5]
  Population Apoptotic (%): 75% and 60%
  Population Healthy Nuclei (%): 39% and 76%
  Population Hoechst High Intensity Objects (%): 0%
  Population Membrane Permeable-Phenotype (%): 3% and 1%
  Population Mitochondria Different-Phenotype (%): 0% and 1%
  Population Mitotic Cells (%): 25% and 39%
  Population Normal (%): 100% and 99%
  Population Pyknosed Nuclei (%): 5% and 8%
  Population Tubulin-Different-Phenotype (%): 71% and 89%
[6]
  Population Apoptotic (%): 18% and 14%
  Population Fragmented Nuclei (%): 36% and 26%
  Population Healthy Nuclei (%): 38% and 47%
  Population Hoechst High Intensity Objects (%): 13% and 10%
  Population Membrane Permeable-Phenotype (%): 9% and 1%
  Population Mitochondria Different-Phenotype (%): 4% and 0%
  Population Mitotic Cells (%): 81% and 85%
  Population Normal (%): 86% and 89%
  Population Pyknosed Nuclei (%): 25%
  Population Tubulin-Different-Phenotype (%): 53% and 79%

## CS(=O)(=O)c1ccc(C(=O)Nc2cccc(COc3ccc(Br)cc3CN3CC[C@H](O)C3)c2)cc1.O=CO
[1]
  Population Apoptotic (%): 100% and 72%
  Population Fragmented Nuclei (%): 8% and 2%
  Population Healthy Nuclei (%): 84% and 83%
  Population Hoechst High Intensity Objects (%): 0%
  Population Normal (%): 100%
[2]
  Population Apoptotic (%): 100% and 70%
  Population Healthy Nuclei (%): 68% and 78%
  Population Hoechst High Intensity Objects (%): 0%
  Population Normal (%): 100% and 99%
[3]
  Population Apoptotic (%): 50%
  Population Fragmented Nuclei (%): 4% and 3%
  Population Healthy Nuclei (%): 85% and 86%
  Population Hoechst High Intensity Objects (%): 0%
  Population Mitotic Cells (%): 50% and 31%
  Population Normal (%): 100% and 99%
[4]
  Population Apoptotic (%): 88% and 75%
  Population Healthy Nuclei (%): 58% and 73%
  Population Hoechst High Intensity Objects (%): 0%
  Population Mitotic Cells (%): 11% and 24%
  Population Normal (%): 100%
[5]
  Population Apoptotic (%): 54% and 76%
  Population Fragmented Nuclei (%): 4% and 1%
  Population Healthy Nuclei (%): 84% and 89%
  Population Hoechst High Intensity Objects (%): 0%
  Population Mitotic Cells (%): 45% and 23%
  Population Normal (%): 100% and 99%
[6]
  Population Apoptotic (%): 75% and 80%
  Population Healthy Nuclei (%): 54% and 69%
  Population Hoechst High Intensity Objects (%): 0%
  Population Mitotic Cells (%): 25% and 19%
  Population Normal (%): 100% and 99%

## Cc1onc(-c2ccccc2Cl)c1C(=O)N(C)c1ccc(Cl)cc1
[1]
  Population Apoptotic (%): 60% and 64%
  Population Healthy Nuclei (%): 57% and 80%
  Population Hoechst High Intensity Objects (%): 0%
  Population Mitochondria Different-Phenotype (%): 20% and 0%
  Population Mitotic Cells (%): 40% and 35%
  Population Normal (%): 100%
  Population Pyknosed Nuclei (%): 14% and 17%
  Population Tubulin-Different-Phenotype (%): 65% and 85%
[2]
  Population Apoptotic (%): 33% and 73%
  Population Healthy Nuclei (%): 52% and 83%
  Population Hoechst High Intensity Objects (%): 0%
  Population Membrane Permeable-Phenotype (%): 0% and 4%
  Population Mitochondria Different-Phenotype (%): 0%
  Population Mitotic Cells (%): 66% and 26%
  Population Normal (%): 100%
  Population Pyknosed Nuclei (%): 13% and 12%
  Population Tubulin-Different-Phenotype (%): 88% and 70%
[3]
  Population Apoptotic (%): 50% and 45%
  Population Healthy Nuclei (%): 72% and 85%
  Population Hoechst High Intensity Objects (%): 0%
  Population Mitochondria Different-Phenotype (%): 13% and 0%
  Population Mitotic Cells (%): 50% and 54%
  Population Normal (%): 100% and 99%
  Population Pyknosed Nuclei (%): 10% and 12%
  Population Tubulin-Different-Phenotype (%): 68% and 86%
[4]
  Population Apoptotic (%): 22% and 41%
  Population Healthy Nuclei (%): 67% and 85%
  Population Hoechst High Intensity Objects (%): 0%
  Population Membrane Permeable-Phenotype (%): 3%
  Population Mitochondria Different-Phenotype (%): 1%
  Population Mitotic Cells (%): 77% and 58%
  Population Normal (%): 100%
  Population Pyknosed Nuclei (%): 9% and 10%
  Population Tubulin-Different-Phenotype (%): 77% and 73%
[5]
  Population Apoptotic (%): 60% and 56%
  Population Healthy Nuclei (%): 75% and 91%
  Population Hoechst High Intensity Objects (%): 0%
  Population Membrane Permeable-Phenotype (%): 8% and 2%
  Population Mitochondria Different-Phenotype (%): 3% and 0%
  Population Mitotic Cells (%): 40% and 43%
  Population Normal (%): 100% and 99%
  Population Pyknosed Nuclei (%): 6%
  Population Tubulin-Different-Phenotype (%): 74% and 88%
[6]
  Population Apoptotic (%): 30% and 56%
  Population Healthy Nuclei (%): 76% and 89%
  Population Hoechst High Intensity Objects (%): 0%
  Population Membrane Permeable-Phenotype (%): 0% and 1%
  Population Mitochondria Different-Phenotype (%): 0% and 2%
  Population Mitotic Cells (%): 70% and 43%
  Population Normal (%): 100%
  Population Pyknosed Nuclei (%): 7% and 9%
  Population Tubulin-Different-Phenotype (%): 88% and 82%
